Reference: ChEMBL document CHEMBL4680340, “Discovery and structure activity relationship of glyoxamide derivatives as anti-hepatitis B virus agents” (Bioorg Med Chem, 2021)

Columns and labels:
[1] = test system: Hepatitis B virus; assay: Antiviral activity against Hepatitis B virus infected in human HePAD38 cells assessed as reduction in viral DNA replication incubated for 7 days by RT-PCR analysis; type: functional, organism-based; settings: HePAD38, 168 h; for EC90: time 7 day
How it was run: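 HepAD38 cells seeded and held 2 days at 37 °C, 5% CO2, then washed with PBS; compounds added in duplicate at various concentrations in tetracycline-free medium (from 40 mM stocks). Day 7: total DNA extracted, HBV DNA quantified by real-time PCR; ΔCT against untreated tetracycline-free control; EC50 and EC90 computed.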

[2] = Cytotoxicity against human PBMC cells assessed as reduction in cell viability by MTT assay; type: cell-based
[3] = Cytotoxicity against human CEM cells assessed as reduction in cell viability by MTT assay; type: cell-based; settings: CEM (CCRF-CEM) cells
[4] = Cytotoxicity against African green monkey Vero cells assessed as reduction in cell viability by MTT assay; type: cell-based; settings: chlorocebus sabaeus
[5] = Cytotoxicity against human HepG2 cells assessed as reduction in cell viability by MTT assay; type: cell-based
[6] = Therapeutic index, ratio of CC50 for human HepG2 cells to IC50 for Hepatitis B virus infected in human HePAD38 cells; type: toxicity, cell-based; settings: read-out: Ratio CC50/IC50

| SMILES | EC50 [1] | EC90 [1] | CC50 [2] | CC50 [3] | CC50 [4] | CC50 [5] | selectivity ratio [6] |
| --- | --- | --- | --- | --- | --- | --- | --- |
| Cc1c(C(=O)C(=O)Nc2nc3ccccc3[nH]2)c(C)n(C)c1C(=O)Nc1ccc(F)c(F)c1 | 0.21 µM | 3.44 µM | 90 µM | 35.8 µM | 46.9 µM | 74.9 µM |  |
| Cn1cc(C(=O)C(=O)Nc2ccccc2)cc1C(=O)Nc1ccc(F)c(F)c1 | 0.08 µM | 1.8 µM | > 100 µM | > 100 µM | 13.4 µM | > 100 µM |  |
| Cc1c(C(=O)C(=O)NCc2ccccn2)c(C)n(C)c1C(=O)Nc1ccc(F)c(F)c1 | 0.16 µM | 2.02 µM | > 100 µM | 38.4 µM | 9.6 µM | 7.2 µM |  |
| Cc1c(C(=O)C(=O)N2CCN(C)CC2)c(C)n(C)c1C(=O)Nc1ccc(F)c(F)c1 | 0.005 µM | 0.1 µM | ≥ 100 µM | 24.7 µM | ≥ 100 µM | 95.4 µM |  |
| C#CCNC(=O)C(=O)c1cc(C(=O)Nc2ccc(F)c(F)c2)n(C)c1 | 5.6 µM | > 10 µM | 57.9 µM | 70.3 µM | 89 µM | > 100 µM |  |
| C=CCNC(=O)C(=O)c1cc(C(=O)Nc2ccc(F)c(F)c2)n(C)c1 | 0.09 µM | 3.05 µM | > 100 µM | > 100 µM | 68.1 µM | > 100 µM |  |
| C#CCNC(=O)C(=O)c1c(C)c(C(=O)Nc2ccc(F)c(F)c2)n(C)c1C | 0.003 µM | 0.014 µM | > 100 µM | > 100 µM | 46.4 µM | > 100 µM | > 33300 |
| Cc1c(C(=O)C(=O)Nc2nccs2)c(C)n(C)c1C(=O)Nc1ccc(F)c(F)c1 | 0.006 µM | 0.03 µM | > 100 µM | 26.8 µM | > 100 µM | 83.9 µM |  |
| Nc1ccn([C@@H]2CS[C@H](CO)O2)c(=O)n1 [LAMIVUDINE] | 0.41 µM | 1.65 µM | > 100 µM | > 100 µM | > 100 µM | > 100 µM |  |
| O=C(Nc1ccc(F)c(F)c1)c1cc(S(=O)(=O)N2CC(F)(F)C2)ccc1F | 1.2 µM | 6.3 µM |  |  |  |  |  |
| Cn1cc(C(=O)C(=O)N2CCOCC2)cc1C(=O)Nc1ccc(F)c(F)c1 | 1.1 µM | 4.62 µM | > 100 µM | > 100 µM | 41.9 µM | 93.9 µM |  |
| CCOC(=O)C1=C(CN2CCOCC2)NC(c2nccs2)=NC1c1ccc(F)cc1Br (centres undefined) | 0.08 µM | 0.28 µM |  |  |  |  |  |
| Cn1cc(C(=O)C(=O)NCc2ccccc2)cc1C(=O)Nc1ccc(F)c(F)c1 | 0.41 µM | 7.95 µM | > 100 µM | > 100 µM | 62.4 µM | > 100 µM |  |
| Cn1cc(C(=O)C(=O)Nc2nccs2)cc1C(=O)Nc1ccc(F)c(F)c1 | 0.47 µM | 4.1 µM | > 100 µM | > 100 µM | 31.2 µM | > 100 µM |  |
| C=C1[C@H](CO)[C@@H](O)C[C@@H]1n1cnc2c(=O)[nH]c(N)nc21 | 0.0006 µM | 0.011 µM | 15.7 µM | > 100 µM | > 100 µM | > 100 µM |  |
| Cn1cc(C(=O)C(=O)NOC2CCCC2)cc1C(=O)Nc1ccc(F)c(F)c1 | 0.56 µM | 2.95 µM | ≥ 100 µM | 37.9 µM | 80.1 µM | > 100 µM |  |
| Cc1c(C(=O)C(=O)Nc2ccccn2)c(C)n(C)c1C(=O)Nc1ccc(F)c(F)c1 | 0.004 µM | 0.06 µM | > 100 µM | 14.6 µM | > 100 µM | 83.7 µM |  |
| Cn1cc(C(=O)C(=O)NCC#N)cc1C(=O)Nc1ccc(F)c(F)c1 | 5.16 µM | 10 µM | > 100 µM | > 100 µM | 91.4 µM | > 100 µM |  |
| Cn1cc(C(=O)C(=O)N2CC(F)(F)C2)cc1C(=O)Nc1ccc(F)c(F)c1 | 3.8 µM | 9.67 µM | > 100 µM | > 100 µM | > 100 µM | > 100 µM |  |
| Cc1c(C(=O)C(=O)NCc2nccn2C)c(C)n(C)c1C(=O)Nc1ccc(F)c(F)c1 | 0.01 µM | 0.17 µM | > 100 µM | 46.9 µM | 50.6 µM | 34.7 µM |  |
| CCN(CC)C(=O)C(=O)c1c(C)c(C(=O)Nc2ccc(F)c(F)c2)n(C)c1C | 0.58 µM | 5.64 µM | 91.7 µM | 16.8 µM | > 100 µM | 89.9 µM |  |
